Columns and labels:
[1] = system: West Nile virus; experiment: Inhibition of WNV NS2B/NS3 protease using Bz-Nle-Lys-Arg-Arg-AMC as substrate at 25 uM by spectrofluorometric analysis relative to control
How it was run: (§1)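 Protease (DENV2 NS2B-NS3pro 25 nM; WNV NS2B-NS3pro with 5-residue linker 28 nM) incubated with inhibitor in DMSO, 15 min at 37 °C, in 200 mM Tris·HCl pH 9.5, 6 mM NaCl, 30% glycerol. Reaction started with 5.0 μM substrate. AMC release read at ex 380/em 460 nm. No-protease background subtracted; no-inhibitor control taken as 100%. Triplicates.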

[2] = system: West Nile virus; experiment: Inhibition of WNV NS2B/NS3 protease using Bz-Nle-Lys-Arg-Arg-AMC as substrate at 10 uM by spectrofluorometric analysis relative to control; how it was run: as §1
[3] = system: dengue virus type 2; experiment: Inhibition of DENV2 NS2B/NS3 protease expressed in Escherichia coli Top 10 F' using Bz-Nle-Lys-Arg-Arg-AMC as substrate at 25 uM by spectroflorometer analysis relative to control; how it was run: as §1
[4] = system: dengue virus type 2; experiment: Inhibition of DENV2 NS2B/NS3 protease expressed in Escherichia coli Top 10 F' using Bz-Nle-Lys-Arg-Arg-AMC as substrate at 10 uM by spectroflorometer analysis relative to control; how it was run: as §1
[5] = Competitive inhibition of DENV2 NS2B/NS3 protease expressed in Escherichia coli Top 10 F' using Bz-Nle-Lys-Arg-Arg-AMC as substrate by Michaelis-Menten equation analysis; design: species or system dengue virus type 2
How it was run: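 DENV2 NS2B-NS3pro construct (NS2B hydrophilic cofactor joined to NS3 protease via Q-R), 25 nM, in 200 mM Tris·HCl pH 9.5, 6 mM NaCl, 30% glycerol, 0.1% CHAPS at 37 °C. Inhibitor at 0, 1.0, 3.0 and 5.0 μM; substrate 0-50 μM; started with enzyme. Initial rates from AMC fluorescence (ex 380/em 460 nm) every 1.5 min, under 5% conversion. Duplicates, repeated three times. Ki from secondary plot of Km,app against inhibitor.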

[6] = Inhibition of WNV NS2B/NS3 protease using Bz-Nle-Lys-Arg-Arg-AMC as substrate by spectrofluorometric analysis relative to control; design: species or system West Nile virus
How it was run: (§2)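 IC50 run in the same single-point format (DENV2 protease 25 nM, WNV protease 28 nM; 15 min preincubation at 37 °C, pH 9.5 Tris buffer, 5.0 μM substrate, fluorescence ex 380/em 460 nm). Twelve inhibitor levels from 10 nM to 25 μM. IC50 from a sigmoidal fit of activity relative to the no-inhibitor control. Triplicates.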

[7] = Inhibition of DENV2 NS2B/NS3 protease expressed in Escherichia coli Top 10 F' using Bz-Nle-Lys-Arg-Arg-AMC as substrate by spectroflorometer analysis relative to control; design: species or system dengue virus type 2; how it was run: as §2

SMILES | inhibition [1] [%] | inhibition [2] [%] | inhibition [3] [%] | inhibition [4] [%] | Ki [5] [µM] | IC50 [6] [µM] | IC50 [7] [µM]
CCOc1ccc(-c2nnc(C(Cc3ccccc3)n3sc4ccccc4c3=O)o2)cc1 (centres undefined) | 71.8 | 56.1 | 61.3 | 40.6 |  |  | 
O=c1c2ccccc2sn1C(Cc1cccc(F)c1)c1nnc(-c2cccc(Cl)c2)o1 (centres undefined) | 35.6 | 27.4 | 31.6 | 16 |  |  | 
O=c1c2ccccc2sn1Cc1nnc(-c2cccc(F)c2)o1 | 10.1 | 7.68 | 9.11 | 3.24 |  |  | 
O=c1c2ccccc2sn1C(Cc1ccccc1)c1nnc(Cc2ccccc2)o1 (centres undefined) | 30.1 | 20.5 | 31.2 | 22.4 |  |  | 
COc1ccc(-c2nnc(C(Cc3ccccc3)n3sc4ccccc4c3=O)o2)cc1 (centres undefined) | 73.4 | 68.6 | 80 | 65.5 | 3.61 | 4.22 | 3.75
O=c1c2ccccc2sn1C(Cc1ccccc1)c1nnc(-c2ccco2)o1 (centres undefined) | 57.7 | 44.3 | 64.7 | 52.3 |  |  | 
O=c1c2ccccc2sn1C(Cc1ccccc1)c1nnc(-c2cccc(Cl)c2)o1 (centres undefined) | 43.1 | 29 | 42.1 | 34.3 |  |  | 
CCc1nnc(C(Cc2ccccc2)n2sc3ccccc3c2=O)o1 (centres undefined) | 44.3 | 25.1 | 34.2 | 22.5 |  |  | 
Cc1nnc(C(Cc2ccccc2)n2sc3ccccc3c2=O)o1 (centres undefined) | 40.4 | 22.3 | 31.6 | 20 |  |  | 
O=c1c2ccccc2sn1C(Cc1ccccc1)c1nnc(-c2ccc(F)cc2)o1 (centres undefined) | 59.1 | 51.1 | 75.7 | 60.3 |  |  | 
COc1ccc(Cc2nnc(C(C)n3sc4ccccc4c3=O)o2)cc1 (centres undefined) | 9.79 | 4.17 | 17.8 | 8.08 |  |  | 
O=c1c2ccccc2sn1C(Cc1ccccc1)c1nnc(-c2ccncc2)o1 (centres undefined) | 72.7 | 63.1 | 70.9 | 62.4 |  |  | 
O=c1c2ccccc2sn1C(Cc1ccccc1)c1nnc(-c2ccc(Cl)cc2)o1 (centres undefined) | 63.2 | 53.5 | 70.5 | 53.2 |  |  | 
O=c1c2ccccc2sn1C(Cc1ccccc1)c1nnc(-c2cccnc2)o1 (centres undefined) | 62.5 | 55.8 | 70 | 58.1 |  |  | 
COc1ccc(Cc2nnc(C(Cc3ccccc3)n3sc4ccccc4c3=O)o2)cc1 (centres undefined) | 34.9 | 24.2 | 38.6 | 28.5 |  |  | 
O=c1c2ccccc2sn1C(Cc1ccccc1)c1nnc(-c2cccc(F)c2)o1 (centres undefined) | 38.9 | 30.4 | 50.9 | 39 |  |  | 
O=c1c2ccccc2sn1Cc1nnc(-c2cccc(Cl)c2)o1 | 9.15 | 6.15 | 16.7 | 5.21 |  |  | 
CCCc1nnc(C(Cc2ccccc2)n2sc3ccccc3c2=O)o1 (centres undefined) | 46.2 | 34.9 | 36.7 | 25.6 |  |  | 
COc1ccc(Cc2nnc(Cn3sc4ccccc4c3=O)o2)cc1 | 8.68 | 5.96 | 7.9 | 5.27 |  |  | 
O=c1c2ccccc2sn1C(Cc1ccccc1)c1nnc(-c2ccccc2)o1 (centres undefined) | 64.1 | 51.7 | 69.2 | 56.7 |  |  | 
O=c1c2ccccc2sn1Cc1nnc(Cc2ccccc2)o1 | 14.7 | 8.27 | 16.4 | 3.56 |  |  | 
O=c1c2ccccc2sn1C(Cc1ccccc1)c1nnc(-c2cccs2)o1 (centres undefined) | 59.7 | 43.7 | 69.8 | 52.3 |  |  | 
N#Cc1ccc(-c2nnc(C(Cc3ccccc3)n3sc4ccccc4c3=O)o2)cc1 (centres undefined) | 70.9 | 63.6 | 72.9 | 63.9 |  |  | 
O=c1c2ccccc2sn1C(CCc1ccccc1)c1nnc(-c2cccc(Cl)c2)o1 (centres undefined) | 33.9 | 23.9 | 35 | 26.1 |  |  | 

Source: ChEMBL document CHEMBL2311301, “Design, synthesis and characterization of novel 1,2-benzisothiazol-3(2H)-one and 1,3,4-oxadiazole hybrid derivatives: potent inhibitors of Dengue and West Nile virus NS2B/NS3 proteases” (Bioorg Med Chem, 2013)
